sPLA2-III inh – Blocks human group III sPLA2 activity | Q9NZ20 | QFRET BODIPY PC-A2 liposome hydrolysis, fluorescence | inhibition, % at 12.2 µM | 370,000 compounds, 0.56% hits | AID 743126;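 active = inhibition above mean plus 3 SD of compounds lying within the high and low control bounds, cut at about 19% in these data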;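 note: 0% = median of test compound wells and 100% = no enzyme DMSO wells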
Target sequence (Q9NZ20 whole entry, looked up): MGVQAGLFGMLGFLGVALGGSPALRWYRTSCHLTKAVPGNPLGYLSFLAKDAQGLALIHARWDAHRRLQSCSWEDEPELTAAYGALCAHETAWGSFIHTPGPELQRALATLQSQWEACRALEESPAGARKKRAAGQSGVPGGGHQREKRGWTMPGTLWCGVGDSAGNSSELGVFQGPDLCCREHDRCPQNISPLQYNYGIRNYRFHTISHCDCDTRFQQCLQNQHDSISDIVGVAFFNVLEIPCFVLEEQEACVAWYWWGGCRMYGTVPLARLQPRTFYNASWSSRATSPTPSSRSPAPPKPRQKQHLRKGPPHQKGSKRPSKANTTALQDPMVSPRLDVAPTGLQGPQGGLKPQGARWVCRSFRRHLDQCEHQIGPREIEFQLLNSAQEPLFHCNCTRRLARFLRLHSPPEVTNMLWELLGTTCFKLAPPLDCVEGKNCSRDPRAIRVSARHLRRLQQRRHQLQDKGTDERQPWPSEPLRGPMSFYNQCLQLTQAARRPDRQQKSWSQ
Efflux pump inh – inhibitors of Candida antifungal efflux pumps expressed in yeast. S. cerevisiae Candida pump triplex, Nile Red efflux. inhibition, % at 10 µM. 330,000 compounds, 0.44% hits;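 active = plate passing quality check with inhibition over a set limit, or well fluorescence over plate mean plus 4 SD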;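 note: Nile Red retained in pooled yeast measured as flow cytometry median fluorescence; 0% = buffer negative control and 100% = Enniatin B positive control; higher means more Nile Red kept so more efflux inhibition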
MT1-MMP act inh – inhibitors of human MT1-MMP activation; 360,000 compounds, 0.061% hits; HT1080 RFP-PRO-GFP cells, GFP/RFP ratio fluorescence, overnight; percent of plate control window, DMSO zero; AID 651647; P50281; GFP/RFP ratio change, % at 20 µM;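 active = GFP/RFP ratio change of at least 30% with cell ATP level not reduced by more than half and red fluorescence within 50% of control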
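Test system: HT1080 cells expressing an RFP-PRO-GFP fluorescent reporter construct / Compound dosing: single-point 20 µM compound, 1% DMSO / Schedule: cells overnight before dosing, compound overnight, 37 °C, 5% CO2 / Evaluation: GFP/RFP fluorescence ratio / Control set: DMSO and RFP-L50D-GFP cell wells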
TAG inh – reduces triacylglycerol accumulation in H9c2 cells. inhibition, % at 12.5 µM. 230,000 compounds, 0.66% hits. Nile Red lipid (TAG) fluorescence; cells loaded with 200 µM oleic acid;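 active = pattern-corrected inhibition of lipid staining of at least 50% with the nuclear-stain viability signal not falling by more than 50%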;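 note: 0% = DMSO wells and 100% = triacsin C control wells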
Yeast cmpd fluor – counter-screen for efflux pump inhibitors: compound fluorescence; shares compounds with Efflux pump inh; S. cerevisiae AD/pABC3, flow cytometry; fluorescence ratio to DMSO, % at 10 µM; 1,700 compounds, 4% hits;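 active = fluorescence ratio to DMSO above its plate's cutoff, the plate mean ratio plus 5 SD, cut at about 210% in these data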;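 note: unstained yeast with no Nile Red so the signal is compound autofluorescence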
CaMdr1 efflux inh – inhibitors of Candida albicans Mdr1 efflux pump; shares compounds with Efflux pump inh; S. cerevisiae AD/CaMDR1, Nile Red efflux, flow cytometry; inhibition, % at 10 µM; 1,700 compounds, 1% hits; in the data active = inhibition above about 26%;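 note: 0% = DMSO vehicle and 100% = reference inhibitor; higher means more Nile Red retained so more efflux inhibition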
CaCdr2 efflux inh – blocks the Candida albicans Cdr2 efflux pump in yeast; shares compounds with Efflux pump inh; S. cerevisiae AD/CaCDR2, Nile Red retention, flow cytometry; Nile Red retention ratio vs DMSO, % at 10 µM; 1,700 compounds, 4% hits; AID 588520; in the data active = Nile Red retention ratio vs DMSO above about 190%;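 note: higher ratio means more blocking of Cdr2 efflux of the dye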
CaCdr1 efflux inh – blocks the Candida albicans Cdr1 efflux pump in yeast. shares compounds with Efflux pump inh. S. cerevisiae AD/CaCDR1, Nile Red efflux, flow cytometry. inhibition, % at 10 µM. 1,700 compounds, 1% hits. AID 588522;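 active = inhibition above the screen-wide mean plus twice its standard deviation, cut at about 32% in these data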
Starred values were filed as active, the others as inactive; . = not tested or not shown; + = active, no number. This is a sample that favours compounds with a hit; in the whole collection about 1.3% have one here.

SMILES	sPLA2-III inh	Efflux pump inh	MT1-MMP act inh	TAG inh	Yeast cmpd fluor	CaMdr1 efflux inh	CaCdr2 efflux inh	CaCdr1 efflux inh
CCCOc1ccc(C(=O)Nc2ccc(NC(=O)c3cccs3)cc2)cc1	-3.3	1.7*	1.6	.	104.7	0.1	116.6	0.1
CN=C1S/C(=C/c2cc(C)n(Cc3ccccc3)c2C)C(=O)N1C	2.2	.	.	.	.	.	.	.
CCc1ccc(C(C)NC(=S)NC2CCCCC2)cc1 (configuration not stated)	.	0.1	1.0	.	.	.	.	.
O=CNc1cc(-c2ccc(C(=O)NC3CC3)cc2)cn2c(-c3ccccc3)cnc12	-0.1	.	-4.0	13.7	.	.	.	.
COc1cc(/C=C/C(=O)Nc2ccc(S(=O)(=O)Nc3ncccn3)cc2)ccc1OCC#N	-18.7	.	0.6	3.5	.	.	.	.
CC(C)CCSc1nnc(N)s1	-7.1	0.0	0.8	9.7	.	.	.	.
Cc1cc2ccccc2n2c(SCC(=O)Nc3ccc(S(=O)(=O)N4CCC(C)CC4)cc3)nnc12	6.9	6.8*	4.3	.	95.5	-0.1	114.4	0.0
CCOC(=O)c1ccc(-c2cc(C)no2)[nH]1	4.8	6.5*	3.3	.	105.8	0.0	107.2	0.0
CC(C)(C)SCCNC(=O)/C=C/c1ccc(F)cc1	11.0	-0.1	2.2	.	.	.	.	.
COc1ccc(C(C#N)=Cc2cc(OC)c(OC)c(OC)c2)cc1	-7.7	.	.	.	.	.	.	.
COc1cc(/C=C/C(=O)c2ccc(O)cc2)ccc1OCC#N	-14.1	11.4*	-3.7	-26.3	95.0	-0.4	108.0	0.0
Nc1c(-c2ccccc2)cnc2ncnn12	1.8	1.7*	3.8	.	97.0	-0.3	90.9	-0.2
O=C(CCN1C(=O)/C(=C/c2ccc(F)cc2)SC1=S)NCCCn1ccnc1	-15.8	2.1*	2.0	.	103.4	-0.7	98.1	0.0
CC[C@H](C)[C@@H](CNC)NC[C@@H](Cc1ccc(O)cc1)NCC(C)(C)C	0.0	-0.2	3.7	4.3	.	.	.	.
COc1cccc(-c2sc3ccc(OC)cc3c2-c2ccc(OCCN3CCOCC3)cc2)c1	-15.2	69.7*	-3.4	-3.9	90.8	12.8	101.7	67.2*
Cc1nc2ccccc2n1CCc1nc2c3ccccc3nc(SCC(=O)NCc3ccco3)n2n1	-12.1	1.2*	2.0	-2.4	104.5	-0.3	116.0	0.0
Cc1ccc(C)c(Cn2nnc3c(=O)[nH]c(C4CCN(S(=O)(=O)c5ccc(S(=O)(=O)NC6CC6)cc5)CC4)nc32)c1	-71.8	3.1*	-1.7	.	99.0	-0.2	105.1	0.0
COc1ccc(C(=O)CN2C(=O)NC3(CCCCCC3)C2=O)cc1	-0.8	6.2*	2.9	3.4	98.9	-0.1	104.2	0.1
COc1ccc(-c2nsc(C(=O)N(c3ccc(F)cc3)C(C(=O)NC3CCCC3)c3ccc(OC)cc3)c2N)cc1 (configuration not stated)	-5.4	0.3*	-18.2	.	106.8	0.1	106.0	-0.1
O=C1N[C@@H](Cc2ccccc2)C(=O)N2[C@H]1C[C@]1([C@]34C[C@H]5C(=O)N[C@@H](Cc6ccccc6)C(=O)N5[C@H]3N(S(=O)(=O)c3ccccc3)c3ccccc34)c3ccccc3N(S(=O)(=O)c3ccccc3)[C@H]21	-3.2	0.8*	1.2	24.4	104.6	0.7	103.9	0.5
CC(=O)N1CCN(c2ccc(NCc3ccc(Br)o3)cc2)CC1	6.2	0.1	6.0	-9.6	.	.	.	.
CCCSc1nnc(N)s1	15.2	18.0*	4.5	.	118.0	1.2	155.3	1.5
CCCCOCCCNC(=O)C[C@@H]1C[C@@]2(C(=O)OC)CC(C)(C)CC=C2N(Cc2ccc3c(c2)OCO3)C1=O	-10.2	.	-2.8	.	.	.	.	.
CCN(CC)c1ccc(/C=C2\C(=O)c3ccc(C(=O)O)cc3C2=O)cc1	-1.2	5.8*	-27.1	-4.6	208.5*	2.7	667.9*	0.0
COc1ccc(NC(=O)CSc2nc3ccccc3c(=O)n2CCNC(C)=O)c(OC)c1	7.0	-0.1	7.8	.	.	.	.	.
SMILES	sPLA2-III inh	Efflux pump inh	MT1-MMP act inh	TAG inh	Yeast cmpd fluor	CaMdr1 efflux inh	CaCdr2 efflux inh	CaCdr1 efflux inh
NC1=NC[C@H](Cc2ccc(O)cc2)N1CCCCC1CCCCC1	-4.8	1.3	5.7	0.5	97.8	-0.1	+	0.0
CCC(C)(C(=O)NC1CCCCC1)N(C(=O)C1CCC(=O)N1)c1ccc(C)cc1 (configuration not stated)	0.8	0.2	-2.0	7.0	.	.	.	.
Cc1ccc2nc(-c3ccccc3)cc(C(=O)N3CCN(S(=O)(=O)c4c(C)noc4C)CC3)c2c1	1.7	1.1*	-4.5	6.7	104.0	0.0	103.0	0.1
O=C(N[C@@H](Cc1cccnc1)C(=O)N1CCC[C@H]1C(=O)NC1CCCC1)c1ccccc1	2.3	.	.	.	.	.	.	.
COc1ccc(C2NCCc3c2[nH]c2ccccc32)cc1CN1CCc2cc(OC)c(OC)cc2C1C (configuration not stated)	.	.	1.2	37.3	.	.	.	.
Cc1nnc(-c2cnn(C)c2N)n1CCCN1CCOCC1	5.3	-0.1	3.3	7.8	.	.	.	.
Nc1ccc(S(=O)(=O)NN=CC=Cc2ccccc2[N+](=O)[O-])cc1	0.5	.	-9.8	1.2	.	.	.	.
Cc1ccc(C)c(OCc2cc(C(=O)N(C)Cc3nccs3)no2)c1	-6.5	-0.1	-3.0	.	181.6	1.2	110.2	1.2
O=C(NCc1cccc(Cl)c1)NC(=O)c1csc([N+](=O)[O-])c1	-1.9	0.9*	3.8	5.5	95.5	-0.1	128.7	0.5
Cc1ccc(S(=O)(=O)Nc2cc(C(C(=O)OC(C)C)C(=O)C(F)(F)F)c(O)c3ccccc23)c(C)c1 (configuration not stated)	-17.5	12.6*	-22.4	.	88.0	0.0	96.3	0.0
Cn1cccc1/C=C1\SC(=S)N(NC(=O)c2ccccc2)C1=O	6.1	0.1	-7.0	.	.	.	.	.
O=C(NCCCN1CCc2ccccc2C1)Nc1ccc(Br)cc1	-15.7	0.0	2.9	-2.3	.	.	.	.
CC(C)c1ccc(NC2CCCN(C(=O)C3=NN(C)C(=O)CC3)C2)cc1 (configuration not stated)	-0.3	-0.3	-1.9	.	.	.	.	.
O=C(OC12CCCN(C1)/C(=C/c1ccc(Cl)cc1)C2)c1ccno1 (configuration not stated)	-6.0	.	.	.	.	.	.	.
CCOC(=O)C1CCCN(C(=O)c2cc(-c3ccc(C)cc3)on2)C1 (configuration not stated)	-5.9	0.0	2.9	.	.	.	.	.
COc1ccc(C(=O)NCc2ccc(Cl)c(Cl)c2)cc1OC	7.9	11.4*	-12.1	.	87.3	-0.3	88.8	0.3
S=C(Nc1ccc(Cl)cc1Cl)Nc1ccccc1Oc1ccccc1	.	0.2	1.0	.	.	.	.	.
Cc1nnc(N/N=C/c2cc([N+](=O)[O-])c(N3CCC(C)CC3)cc2N2CCC(C)CC2)n1N	1.5	7.2*	5.5	8.2	107.2	0.0	107.2	0.0
